ChEMBL document CHEMBL1806459, “Discovery of N-(1-ethylpropyl)-[3-methoxy-5-(2-methoxy-4-trifluoromethoxyphenyl)-6-methyl-pyrazin-2-yl]amine 59 (NGD 98-2): an orally active corticotropin releasing factor-1 (CRF-1) receptor antagonist” (J Med Chem, 2011)
Blank lines part the entries; values can stand above or below the compound they belong to.

How the values were obtained:
[1] = Ratio of drug level in brain to plasma of rat at 3 mg/kg, iv; assay type: ADME, organism-based; parameters: dose 3 mg/kg, route intravenous; conditions: read-out: BPR
Method in brief: (§1)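 Rat pharmacokinetics: compounds given iv (1 or 3 mg/kg) and po (5 or 10 mg/kg) in 2% Vitamin E TPGS (tocopheryl polyethylene glycol 1000 succinate). Plasma sampled over 24 h for Cmax, Tmax, AUC0–24 h, T1/2, clearance, Vss and oral bioavailability. Brain to plasma ratio also measured.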

[2] = Ratio of drug level in brain to plasma of rat at 5 mg/kg, po; assay type: ADME, organism-based; parameters: dose 5 mg/kg, route oral; conditions: read-out: BPR; method in brief: as §1
[3] = molecular target: T1, Corticotropin-releasing factor receptor 1 (Homo sapiens, UniProt P34998); assay: Displacement of [125I]-sauvagine from human CRF-1 receptor expressed in human IMR-32 cells after 2 hrs by scintillation counting; assay type: cell-based
T1 sequence (P34998 whole entry): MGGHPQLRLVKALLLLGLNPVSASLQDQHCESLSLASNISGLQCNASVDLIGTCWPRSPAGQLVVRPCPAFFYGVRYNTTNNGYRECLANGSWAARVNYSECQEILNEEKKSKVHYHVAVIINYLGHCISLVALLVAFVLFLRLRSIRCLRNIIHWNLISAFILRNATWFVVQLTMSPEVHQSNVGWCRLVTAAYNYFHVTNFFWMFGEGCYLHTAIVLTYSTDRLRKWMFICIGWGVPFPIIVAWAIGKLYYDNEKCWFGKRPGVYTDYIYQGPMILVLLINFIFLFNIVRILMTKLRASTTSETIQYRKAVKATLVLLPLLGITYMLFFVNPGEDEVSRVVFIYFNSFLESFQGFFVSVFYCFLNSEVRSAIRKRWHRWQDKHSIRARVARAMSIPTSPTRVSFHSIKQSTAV
Method in brief: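 Competition binding against 125I-sauvagine on membrane preparations from IMR-32 human neuroblastoma cells, which express CRF-1 endogenously. Modified from a published method.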

[4] = Half life in human microsomes; assay type: ADME, Microsome
Method in brief: (§2)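 Stability in human or rat liver microsomes; half-life (T1/2, min) of compound turnover reported.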

[5] = Half life in rat microsomes; assay type: ADME, Microsome; method in brief: as §2
[6] = Cmax in rat at 3 mg/kg, iv; assay type: ADME, organism-based; parameters: dose 3 mg/kg, route intravenous; conditions: in vivo
Method in brief: (§3)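 Rat PK, intravenous arm of a paired iv/po study. Dosed in 2% Vitamin E TPGS (tocopheryl polyethylene glycol 1000 succinate). Parameters derived from plasma: Cmax, AUC0–24 h, terminal T1/2.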

[7] = Cmax in rat at 5 mg/kg, po; assay type: ADME, organism-based; parameters: dose 5 mg/kg, route oral; conditions: in vivo
[8] = AUC (0 to 24 hrs) in rat at 3 mg/kg, iv; assay type: ADME, organism-based; parameters: time < 24 hr, dose 3 mg/kg, route intravenous; conditions: plasma; method in brief: as §3
[9] = AUC (0 to 24 hrs) in rat at 5 mg/kg, po; assay type: ADME, organism-based; parameters: time < 24 hr, dose 5 mg/kg, route oral; conditions: plasma
[10] = Tmax in rat at 3 mg/kg, iv; assay type: ADME, organism-based; parameters: dose 3 mg/kg, route intravenous; conditions: in vivo; method in brief: as §1
[11] = Tmax in rat at 5 mg/kg, po; assay type: ADME, organism-based; parameters: dose 5 mg/kg, route oral; conditions: in vivo; method in brief: as §1
[12] = Half life in rat at 3 mg/kg, iv; assay type: ADME, organism-based; parameters: dose 3 mg/kg, route intravenous; conditions: in vivo; method in brief: as §3
[13] = Half life in rat at 5 mg/kg, po; assay type: ADME, organism-based; parameters: dose 5 mg/kg, route oral; conditions: in vivo
[14] = Clearance in rat at 3 mg/kg, iv; assay type: ADME, organism-based; parameters: dose 3 mg/kg, route intravenous; conditions: in vivo
Method in brief: (§4)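 Rat PK with paired iv and oral dosing, vehicle 2% Vitamin E TPGS. Clearance and Vss from the iv arm; oral bioavailability F from comparing exposure after oral and iv doses.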

[15] = Clearance in rat at 5 mg/kg, po; assay type: ADME, organism-based; parameters: dose 5 mg/kg, route oral; conditions: in vivo
[16] = Volume of distribution at steady state in rat at 3 mg/kg, iv; assay type: ADME, organism-based; parameters: dose 3 mg/kg, route intravenous; conditions: in vivo, read-out: Vdss; method in brief: as §1
Rattus norvegicus = assay: Volume of distribution at steady state in rat at 5 mg/kg, po; assay type: ADME, organism-based; parameters: dose 5 mg/kg, route oral; conditions: in vivo; method in brief: as §1
[17] = Bioavailability in rat at 3 mg/kg, […]; assay type: ADME, organism-based; conditions: in vivo; method in brief: as §4
[18] = Oral bioavailability in rat at 5 mg/kg; assay type: ADME, organism-based; conditions: in vivo; method in brief: as §1
[19] = Drug uptake in rat adipose tissue assessed as radioactivity of labeled compound; assay type: ADME, tissue-based; conditions: in vivo
[20] = Oral bioavailability in rat; assay type: ADME, organism-based; conditions: in vivo; method in brief: as §1

Kp [1]: 2.5
Kp [2]: 2.5
Ki [3]: 4.1 nM
half-life [4]: 0.283 h
half-life [5]: 4.2 min
Cmax [6]: 627 ng/mL
Cmax [7]: 627 ng/mL
AUC(0-t) at 24 h [8]: 4310 ng·h/mL
AUC(0-t) at 24 h [9]: 4310 ng·h/mL
Tmax [10]: 1.3 h
Tmax [11]: 1.3 h
half-life [12]: 4.9 h
half-life [13]: 4.9 h
clearance [14]: 16 mL/min/kg
CL/F [15]: 16 mL/min/kg
Vd [16]: 6.5 L/kg
Vdss (Rattus norvegicus): 6.5 L/kg
bioavailability [17]: 83%
bioavailability [18]: 83%
Compound: CCc1nc(-c2ccc(Cl)cc2Cl)c(CC)nc1NC(CC)CC

Drug uptake [19]: Active
Compound: CCC(CC)Nc1nc(C)c(-c2ccc(OC(F)(F)F)cc2O[14CH3])nc1OC

bioavailability [20]: 6%
Compound: CCC(CC)Oc1c(C)nc(-c2c(OC)cc(Cl)cc2OC)nc1OC
